According to ChEMBL document CHEMBL2331294, “Anti-inflammatory diterpenoids from Croton tonkinensis” (J Nat Prod, 2013):

Key:
[1] = Antiinflammatory activity in FMLP/CB activated human neutrophils assessed as inhibition of superoxide generation at 10 uM by ferricytochrome c reduction based spectrophotometry; format: functional; details: Neutrophil
In short: (§1)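 Human donor neutrophils (6 × 10^5 cells/mL) with 0.5 mg/mL ferricytochrome c and 1 mM Ca2+, equilibrated 37 °C 2 min, then drug or 0.1% DMSO vehicle 5 min. Activated with 100 nM FMLP after 1 μg/mL cytochalasin B preincubation, 3 min. A550 followed continuously with stirring. Superoxide from SOD (100 U/mL)-inhibitable difference, ε = 21.1/mM/10 mm; n = 3−4.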

[2] = Antiinflammatory activity in FMLP/CB activated human neutrophils assessed as inhibition of elastase release at 10 uM; format: functional; details: Neutrophil
In short: (§2)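 Neutrophils from healthy donor blood (dextran sedimentation, Ficoll 1.077 g/mL, hypotonic lysis), held in Ca2+-free HBSS pH 7.4 at 4 °C. Cells (6 × 10^5/mL) with MeO-Suc-Ala-Ala-Pro-Val-p-nitroanilide 100 μM, equilibrated 37 °C 2 min, drug or 0.1% DMSO 5 min, then 100 nM FMLP plus 0.5 μg/mL cytochalasin B. A405 monitored continuously; expressed relative to drug-free activated control; n = 3−4.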

[3] = Antiinflammatory activity in FMLP/CB activated human neutrophils assessed as inhibition of superoxide generation by ferricytochrome c reduction based spectrophotometry; format: functional, cell-based, Neutrophil; in short: as §1
[4] = Antiinflammatory activity in FMLP/CB activated human neutrophils assessed as inhibition of elastase release; format: functional, cell-based, Neutrophil; in short: as §2
[5] = Homo sapiens, Neutrophil, read-out: IC50

Row | IC50 [3, 5] | IC50 [4, 5] | SMILES | inhibition at 10 µM [2] | other results
1 | – | – | C=C1C(=O)[C@@]23[C@H](O)C[C@@H]4[C@@](C)(COC(C)=O)CCC[C@@]4(C)[C@@H]2CC[C@@H]1[C@H]3O | 20.1% | inhibition at 10 µM [1]: 19%
2 | 1.33 µM | 1.65 µM | C=C1C(=O)[C@]23C[C@@H]1C[C@@H](OC(C)=O)[C@H]2[C@]1(C)CCC[C@](C)(COC(C)=O)[C@H]1C[C@@H]3O | – | –
3 | 4.96 µM | – | CC(=O)O[C@H]1C[C@@H]2C[C@]3(C=C2C=O)CC[C@H]2[C@@](C)(CCC[C@]2(C)C(=O)O)[C@H]13 [CROTONKININ C] | 41.8% | –
4 | 1.12 µM | 2.36 µM | C=C1C(=O)[C@@]23[C@H](O)C[C@@H]4C(C)(C)CCC[C@@]4(C)[C@@H]2CC[C@H]1[C@H]3OC(C)=O | – | –
5 | – | – | C=C1C[C@]23C[C@@H]1CC[C@H]2[C@]1(C)CCC[C@](C)(COC(C)=O)[C@H]1C[C@H]3O | – | IC50 ([3]; neutrophil): ND(Insoluble); IC50 ([4]; neutrophil): ND(Insoluble)
6 | 4.29 µM | – | COCC1C(=O)[C@]23C[C@H]1CC[C@H]2[C@]1(C)CCC[C@](C)(COC(C)=O)[C@H]1C[C@H]3O (stereo partly specified) [CROTONKININ G] | 11.1% | –
7 | 1.55 µM | 2.64 µM | C=C1C(=O)[C@]23C[C@H]1CC[C@H]2[C@]1(C)CCC[C@](C)(COC(C)=O)[C@H]1C[C@H]3O | – | –
8 | – | – | C=C1C(=O)[C@@]23CC[C@@H]4C(C)(C)CCC[C@@]4(C)[C@@H]2CC[C@H]1[C@H]3O | 3.64% | inhibition at 10 µM [1]: 33.6%
9 | 4.12 µM | 2.58 µM | C=C1C[C@@]23CC[C@H]4[C@@](C)(CCC[C@]4(C)C(=O)O)[C@@H]2[C@H](OC(C)=O)C[C@H]1C3 | – | –
10 | – | – | CC(=O)OC[C@@]1(C)CCC[C@]2(C)[C@@H]1CC[C@@]13C[C@@H](C[C@H](O)[C@H]12)C(C)(O)C3 (stereo partly specified) [CROTONKININ H] | 23.3% | inhibition at 10 µM [1]: -10.9%
11 | – | – | C=C1C[C@]23C(=O)C[C@H]4C(C)(C)CCC[C@]4(C)[C@H]2CC[C@H]1[C@@H]3O [CROTONKININ A] | -9.32% | inhibition at 10 µM [1]: 1.65%
12 | – | – | C=C1C(=O)[C@@]23CC[C@@H]4[C@@](C)(CO)CCC[C@@]4(C)[C@@H]2CC[C@@H]1C3 | 18% | inhibition at 10 µM [1]: 29.9%
13 | 1.96 µM | 3.22 µM | C=C1C(=O)[C@@]23[C@H](O)C[C@@H]4C(C)(C)CCC[C@@]4(C)[C@@H]2CC[C@@H]1[C@H]3O | – | –
14 | – | – | CC(=O)OC[C@@]1(C)CCC[C@]2(C)[C@@H]1C[C@H](O)[C@@]13C[C@@H](CC[C@@H]21)[C@H](C)C3=O | -0.19% | inhibition at 10 µM [1]: 40.4%
15 | 3.11 µM | 4.66 µM | C=C1C(=O)[C@@]23CC[C@@H]4[C@@](C)(COC(C)=O)CCC[C@@]4(C)[C@@H]2[C@@H](OC(C)=O)C[C@@H]1C3 [CROTONKININ E] | – | –
16 | 1.94 µM | 2.48 µM | C=C1C(=O)[C@@]23[C@H](O)C[C@@H]4C(C)(C)CC[C@@H](OC(C)=O)[C@@]4(C)[C@@H]2CC[C@@H]1[C@H]3O | – | –
17 | 4.76 µM | – | CC(=O)OC[C@@]1(C)CCC[C@]2(C)[C@@H]1CC[C@]13CC(=O)[C@H](C[C@H](OC(C)=O)[C@H]12)C3 [CROTONKININ J] | 48.8% | –
18 | 1.74 µM | 2.23 µM | C=C1C(=O)[C@]23C[C@@H]1CC[C@H]2[C@]1(C)CCCC(C)(C)[C@H]1C[C@@H]3O | – | –
19 | 0.13 µM | 0.24 µM | C=C1C(=O)[C@@]23CC[C@@H]4[C@@](C)(COC(C)=O)CCC[C@@]4(C)[C@@H]2CC[C@@H]1C3 | – | –
20 | 2.88 µM | 4.44 µM | C=C1C(=O)[C@]23C[C@H]1CC[C@H]2[C@]1(C)CCC[C@](C)(COC(C)=O)[C@H]1C[C@H]3OC(C)=O [CROTONKININ F] | – | –
21 | 3.27 µM | 5.56 µM | C=C1C(=O)[C@@]23CC[C@H]4[C@@](C)(CCC[C@]4(C)C(=O)O)[C@@H]2CC[C@H]1C3 | – | –
22 | 2.06 µM | 1.63 µM | C=C1C(=O)[C@@]23[C@@H]4CC5=C(C(=O)CC5(C)C)[C@@](C)(O4)[C@@H]2CC[C@@H]1[C@H]3O [CROTONKINENSIN A] | – | –
23 | 3.2 µM | 4.38 µM | CC(=O)O[C@@H]1C[C@@H]2C[C@@]3(C=C2C=O)CC[C@H]2[C@](C)(CO)CCC[C@]2(C)[C@@H]13 [CROTONKININ B] | – | –
24 | 3.95 µM | – | C=C1C(=O)[C@]23C[C@@H]1CC[C@H]2[C@]1(C)CCC[C@](C)(CO)[C@H]1C[C@@H]3O | 45.8% | –
25 | 2.93 µM | – | CC(=O)OC[C@@]1(C)CCC[C@]2(C)[C@@H]1CC[C@]13C=C(C(=O)O)[C@H](C[C@H](OC(C)=O)[C@H]12)C3 [CROTONKININ D] | 20.3% | –

Row | SMILES | IC50 [3, 5] | IC50 [4, 5] | inhibition at 10 µM [2] | other results
26 | c1ccc2c(c1)[I+]c1ccccc1-2 [DIPHENYLENEIODONIUM] | 0.93 µM | – | – | –
